# Reference: ChEMBL document CHEMBL1255290, “Characterization of a novel human immunodeficiency virus type 1 protease inhibitor, A-790742” (Antimicrob Agents Chemother, 2008)
# Tests used:
# [1] = test system: Human immunodeficiency virus 1; experiment: Antiviral activity against HIV1 isolate 11 infected in human MT4 cells obtained from protease inhibitor-resistant patient harboring protease L10I, I15V, K20R, E21Q, E35D, M36I, N37D, R41K, M46L, I54V, I62V, L63P, A71V, T74D, P79A, V82T, I84V, I85V, L90M, I93L mutation derived from viral passages with Lopinavir assessed as reduction in viral cytopathogenicity treated 1 hr post infection measured …; format: functional
# [2] = test system: Human immunodeficiency virus 1; experiment: Antiviral activity against HIV1 pNL4-3 infected in human MT4 cells derived from 13 viral passages with 400 nM A-790742 harboring protease V82L, I84V mutation assessed as reduction in viral cytopathogenicity treated 1 hr post infection measured 5 days post infection by MTT assay relative to wild type HIV1 pNL4-3; format: functional
# Summary of the method: (§1)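 Selection: MT-4 cells infected with parental pNL4-3 or RF (MOI 0.003, 2 h), then passaged under rising selecting drug whenever supernatant p24 (ELISA) exceeded 10 ng/ml. Passage viruses titred by TCID50 (Spearman-Karber). Assay: 10^6 MT-4 cells infected at MOI 0.003 for 1 h, washed, and seeded at 10^4 cells/well with eight serial dilutions, triplicate, 0.5% DMSO final. Day-5 MTT read-out; EC50 fold-change versus parental wild type.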
# [3] = test system: Human immunodeficiency virus 1; experiment: Antiviral activity against HIV1 RF infected in human MT4 cells derived from 15 viral passages with 500 nM A-790742 harboring protease M46I, L63P, A71V, V82G mutation assessed as reduction in viral cytopathogenicity treated 1 hr post infection measured 5 days post infection by MTT assay relative to wild type HIV1 RF; format: functional
# Summary of the method: as §1
# [4] = test system: Human immunodeficiency virus 1; experiment: Antiviral activity against HIV1 P9 infected in human MT4 cells derived from viral passages with A-790742 harboring protease V82V/L and I84V mutation assessed as reduction in viral cytopathogenicity treated 1 hr post infection measured 5 days post infection by MTT assay relative to wild type HIV1 pNL4-3; format: functional
# Summary of the method: (§2)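 For the assay, 10⁶ MT-4 cells were infected at MOI 0.003, washed after 1 h, and plated at 10⁴ cells/well with eight serial compound dilutions in triplicate (0.5% DMSO final). MTT cytopathic read-out at day 5; EC50 from dose-response fitting.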
# [5] = test system: Human immunodeficiency virus 1; experiment: Antiviral activity against HIV1 clone2 infected in HEK293 cells harboring A-790742-selected protease V82L mutation assessed as reduction in viral replication by luciferase reporter gene assay relative to wild type HIV1 pNL4-3; format: functional
# Summary of the method: (§3)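 Single-cycle assay: HEK-293 cells were cotransfected with luciferase-reporter HIV-1 protease clones plus a VSV-G expression vector. After 4 h, cells were replated at 2 × 10⁴/well over serial inhibitor dilutions in triplicate. Pseudovirus collected at 48 h infected fresh HEK-293 (10⁴/well). Luciferase read 48 h later gave % inhibition versus untreated and EC50. Fold change against WT pNL4-3-Luc (clones 1-4) or RF-Luc (clone 5) is the mean of three experiments.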
# [6] = test system: Human immunodeficiency virus 1; experiment: Antiviral activity against HIV1 P13 infected in human MT4 cells derived from viral passages with A-790742 harboring protease M46I, L63P, A71V, and V82G mutation assessed as reduction in viral cytopathogenicity treated 1 hr post infection measured 5 days post infection by MTT assay relative to wild type HIV1 RF; format: functional
# Summary of the method: as §2
# [7] = test system: Human immunodeficiency virus 1; experiment: Antiviral activity against HIV1 isolate 9 infected in human MT4 cells obtained from protease inhibitor-resistant patient harboring protease L10I, I15I/V, K20R, L33F, E35D, M36I, N37D, R41K, K43I, M46I, I54V, I62V, L63P, A71T, I72T, V82A, I84V, L90M, I93L mutation derived from viral passages with Lopinavir assessed as reduction in viral cytopathogenicity treated 1 hr post infection measured 5 days …; format: functional
# [8] = test system: Human immunodeficiency virus 1; experiment: Antiviral activity against HIV1 RF infected in human MT4 cells derived from 10 viral passages with 160 nM A-790742 harboring protease A71V, V82G mutation assessed as reduction in viral cytopathogenicity treated 1 hr post infection measured 5 days post infection by MTT assay relative to wild type HIV1 RF; format: functional
# Summary of the method: as §1
# [9] = test system: Human immunodeficiency virus 1; experiment: Antiviral activity against HIV1 clone4 infected in HEK293 cells harboring A-790742-selected protease L33F, A71V, G73S, V77I, V82L, and I84V mutation assessed as reduction in viral replication by luciferase reporter gene assay relative to wild type HIV1 pNL4-3; format: functional
# Summary of the method: as §3
# [10] = test system: Human immunodeficiency virus 1; experiment: Antiviral activity against HIV1 isolate 2 infected in human MT4 cells obtained from protease inhibitor-resistant patient harboring protease L10I, I15V, G16E, K20R, E35D, M36I, R41K, I54A, R57K, Q61D, A71V, I72R, V82A, L89I, L90M, Q92K mutation derived from viral passages with Lopinavir assessed as reduction in viral cytopathogenicity treated 1 hr post infection measured 5 days post infection by …; format: functional
# [11] = test system: Human immunodeficiency virus 1; experiment: Antiviral activity against HIV1 isolate 6 infected in human MT4 cells obtained from protease inhibitor-resistant patient harboring protease L10I, L24I, M46I, I54V, K55R, Q58E, L63P, I64V, A71V, V82A, T91A mutation derived from viral passages with Lopinavir assessed as reduction in viral cytopathogenicity treated 1 hr post infection measured 5 days post infection by MTT assay relative to wild type …; format: functional
# [12] = test system: Human immunodeficiency virus 1; experiment: Antiviral activity against HIV1 clone1 infected in HEK293 cells harboring A-790742-selected protease I84V mutation assessed as reduction in viral replication by luciferase reporter gene assay relative to wild type HIV1 pNL4-3; format: functional
# Summary of the method: as §3
# [13] = test system: Human immunodeficiency virus 1; experiment: Antiviral activity against HIV1 P15 infected in human MT4 cells derived from viral passages with A-790742 harboring protease L33L/F, K45I, V82L, and I84V mutation assessed as reduction in viral cytopathogenicity treated 1 hr post infection measured 5 days post infection by MTT assay relative to wild type HIV1 pNL4-3; format: functional
# Summary of the method: as §2
# [14] = test system: Human immunodeficiency virus 1; experiment: Antiviral activity against HIV1 RF infected in human MT4 cells derived from 8 viral passages with 52 nM A-790742 harboring protease V75I mutation assessed as reduction in viral cytopathogenicity treated 1 hr post infection measured 5 days post infection by MTT assay relative to wild type HIV1 RF; format: functional
# Summary of the method: as §1
# [15] = test system: Human immunodeficiency virus 1; experiment: Antiviral activity against HIV1 isolate 5 infected in human MT4 cells obtained from protease inhibitor-resistant patient harboring protease L10F, I15V, M46I, L63P, A71V, I72L, V82T, I84V, I85V, L90M mutation derived from viral passages with Lopinavir assessed as reduction in viral cytopathogenicity treated 1 hr post infection measured 5 days post infection by MTT assay relative to wild type HIV1 …; format: functional
# [16] = test system: Human immunodeficiency virus 1; experiment: Antiviral activity against HIV1 B26 infected in human MT4 cells harboring protease L33F, K45I, M46I, I50V, I54V, A71V, and V82F mutation derived from viral passages with Lopinavir assessed as reduction in viral cytopathogenicity treated 1 hr post infection measured 5 days post infection by MTT assay; format: functional, organism-based; conditions: Human immunodeficiency virus 1, B26, MT4
# Summary of the method: as §2
# [17] = test system: Human immunodeficiency virus 1; experiment: Antiviral activity against HIV1 pNL4-3 infected in human MT4 cells derived from 8 viral passages with 50 nM A-790742 harboring protease V82V/L, I84V mutation assessed as reduction in viral cytopathogenicity treated 1 hr post infection measured 5 days post infection by MTT assay relative to wild type HIV1 pNL4-3; format: functional
# Summary of the method: as §1
# [18] = test system: Human immunodeficiency virus 1; experiment: Antiviral activity against HIV1 isolate 8 infected in human MT4 cells obtained from protease inhibitor-resistant patient harboring protease L10I, I13V, L33F, E34Q, R41K, M46I, I54V, K55R, R57K, Q58E, I62V, L63P, A71V, I72I/T, G73S, V82A, I84V, L90M mutation derived from viral passages with Lopinavir assessed as reduction in viral cytopathogenicity treated 1 hr post infection measured 5 days post …; format: functional
# [19] = test system: Human immunodeficiency virus 1; experiment: Antiviral activity against HIV1 A17 infected in human MT4 cells harboring protease L10F, V32I, M46I, I47V, Q58E, and I84V mutation derived from viral passages with Lopinavir assessed as reduction in viral cytopathogenicity treated 1 hr post infection measured 5 days post infection by MTT assay; format: functional, organism-based; conditions: Human immunodeficiency virus 1, A17, MT4
# Summary of the method: as §2
# [20] = test system: Human immunodeficiency virus 1; experiment: Antiviral activity against HIV1 isolate 3 infected in human MT4 cells obtained from protease inhibitor-resistant patient harboring protease L10I, E35D, N37D, […], I54V, L63P, A71V, T74P, I84V, L90M, I93L mutation derived from viral passages with Lopinavir assessed as reduction in viral cytopathogenicity treated 1 hr post infection measured 5 days post infection by MTT assay relative to wild type …; format: functional
# [21] = test system: Human immunodeficiency virus 1; experiment: Antiviral activity against HIV1 isolate 10 infected in human MT4 cells obtained from protease inhibitor-resistant patient harboring protease L10I, I13V, K20R, L33F, E35D, M36I, N37D, I54L, Q58E, I62V, L63P, A71V, V82A, I84V, L90M mutation derived from viral passages with Lopinavir assessed as reduction in viral cytopathogenicity treated 1 hr post infection measured 5 days post infection by MTT …; format: functional
# [22] = test system: Human immunodeficiency virus 1; experiment: Antiviral activity against HIV1 pNL4-3 infected in human MT4 cells derived from 21 viral passages with 2000 nM A-790742 harboring protease L23I, L33F, K45I, A71A/V, V77I, V82L, I84V mutation assessed as reduction in viral cytopathogenicity treated 1 hr post infection measured 5 days post infection by MTT assay relative to wild type HIV1 pNL4-3; format: functional
# Summary of the method: as §1
# [23] = test system: Human immunodeficiency virus 1; experiment: Antiviral activity against HIV1 pNL4-3 infected in human MT4 cells derived from 5 viral passages with 12 nM A-790742 harboring protease I84V mutation assessed as reduction in viral cytopathogenicity treated 1 hr post infection measured 5 days post infection by MTT assay relative to wild type HIV1 pNL4-3; format: functional
# Summary of the method: as §1
# [24] = test system: Human immunodeficiency virus 1; experiment: Antiviral activity against HIV1 isolate 13 infected in human MT4 cells obtained from protease inhibitor-resistant patient harboring protease L10I, K14R, L33F, E34Q, R41K, K45R, M46I, I50V, K55R, L63P, A71V, G73T, V77I, V82A, L90M, I93L mutation derived from viral passages with Lopinavir assessed as reduction in viral cytopathogenicity treated 1 hr post infection measured 5 days post infection by …; format: functional
# [25] = test system: Human immunodeficiency virus 1; experiment: Antiviral activity against HIV1 RF infected in human MT4 cells derived from 6 viral passages with 16 nM A-790742 harboring wild-type protease assessed as reduction in viral cytopathogenicity treated 1 hr post infection measured 5 days post infection by MTT assay relative to wild type HIV1 RF; format: functional
# Summary of the method: as §1
smiles,measurement,setting,value
COC(=O)N[C@H](C(=O)N[C@H](Cc1ccc(-c2ccccn2)cc1)C[C@H](O)[C@H](Cc1ccccc1)NC(=O)[C@@H](N1CCN(Cc2cccc(C(C)(C)O)n2)C1=O)C(C)(C)C)C(C)(C)C,Ratio EC50,[1],11
same,Ratio EC50,[2],133.3
same,Ratio EC50,[3],100
same,Ratio EC50,[4],13
same,Ratio EC50,[5],22
same,Ratio EC50,[6],72
same,Ratio EC50,[7],6
same,Ratio EC50,[8],32
same,Ratio EC50,[9],158
same,Ratio EC50,[10],12
same,Ratio EC50,[11],1
same,Ratio EC50,[12],2
same,Ratio EC50,[13],29
same,Ratio EC50,[14],10.4
same,Ratio EC50,[15],2
same,EC50,[16],22 nM
same,Ratio EC50,[17],16.7
same,Ratio EC50,[18],4
same,EC50,[19],10 nM
same,Ratio EC50,[20],33
same,Ratio EC50,[21],10
same,Ratio EC50,[22],666.7
same,Ratio EC50,[23],4
same,Ratio EC50,[24],2
same,Ratio EC50,[25],3.2
